According to ChEMBL document CHEMBL3091301, “Xanthohumol modulates inflammation, oxidative stress, and angiogenesis in type 1 diabetic rat skin wound healing” (2013):
The source made the active and inactive calls. The calls are words filed in the database; no cut-off is given here.

Tests used:
Rattus norvegicus [1] = test: Antiangiogenic activity in streptozotocin-induced diabetic Wistar rat model assessed as decrease in microvessel density in wound region at 10 mg/L, po administered with superbock stout beer for […] prior to wounding measured on day 7 post-wounding by wound healing assay; format: functional, organism-based
Procedure, shortened: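 Beverage given ad libitum, renewed every two days, kept in dark bottles. Vessels counted in three dorsal skin wound sections per animal and normalized to section area; each separate stained endothelial cell or cluster counted as one vessel; n = 4–6.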

Rattus norvegicus [2] = test: (§1) Antioxidant activity in streptozotocin-induced diabetic Wistar rat model assessed as reduction in hepatic protein carbonylation at 10 mg/L, po administered with superbock stout beer for 5 weeks prior to wounding measured on day 7 post-wounding by Western blotting analysis (reference value: 13.80 +/- 1.12%); format: functional; parameters: scale not given: the % may be the effect or the level left
Rattus norvegicus [3] = test: Antioxidant activity in streptozotocin-induced diabetic Wistar rat model assessed as decrease in H2O2 release in kidney at 10 mg/L, po administered with superbock stout beer for 5 weeks prior to wounding measured on day 7 post-wounding by fluorescence assay relative to control; format: functional, organism-based
Procedure, shortened: (§2)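 Fresh kidney or liver cut into 3 mm3 pieces and incubated 90 min at 37 °C in oxygenated, shaken Krebs-HEPES (pH 7.4, 5 mM glucose). H2O2 released measured by Amplex Red fluorescence. Expressed as percent of healthy control; means ± SEM, n = 4–6.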

Rattus norvegicus [4] = test: Antioxidant activity in streptozotocin-induced diabetic Wistar rat model assessed as reduction in protein carbonylation in kidney at 10 mg/L, po administered with superbock stout beer for 5 weeks prior to wounding measured on day 7 post-wounding by Western blotting analysis relative to control; format: functional, organism-based
Rattus norvegicus [5] = test: as §1, with “3-NT” for “hepatic”, “expression in kidney” for “carbonylation”, “3.76” for “13.80”, “0.57%)” for “1.12%)”; format: functional; parameters: scale not given: the % may be the effect or the level left
Rattus norvegicus [6] = test: as §1, with “3-NT” for “hepatic”, “expression in liver” for “carbonylation”, “5.52” for “13.80”, “1.64%)” for “1.12%)”; format: functional; parameters: scale not given: the % may be the effect or the level left
Rattus norvegicus [7] = test: Antioxidant activity in streptozotocin-induced diabetic Wistar rat model assessed as […] in H2O2 release in liver at 10 mg/L, po administered with superbock stout beer for 5 weeks prior to wounding measured on day 7 post-wounding by fluorescence assay relative to control; format: functional, organism-based; procedure, shortened: as §2
Rattus norvegicus [8] = test: Antioxidant activity in streptozotocin-induced diabetic Wistar rat model assessed as increase in reduced glutathione level in serum at 10 mg/L, po administered with superbock stout beer for 5 weeks prior to wounding measured on day 7 post-wounding by RP-HPLC analysis; format: functional, organism-based
Procedure, shortened: (§3)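 Plasma reduced and oxidized glutathione separated and quantified by reversed-phase HPLC with a GSH/GSSG kit. Samples came from skin-injured STZ-diabetic rats after five weeks of ad libitum beverage. Expressed as percent of control; n = 4–6.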

Rattus norvegicus [9] = test: Antioxidant activity in streptozotocin-induced diabetic Wistar rat model assessed as increase in reduced/oxidized glutathione ratio in serum at 10 mg/L, po administered with superbock stout beer for 5 weeks prior to wounding measured on day 7 post-wounding by RP-HPLC analysis; format: functional, organism-based; procedure, shortened: as §3
Rattus norvegicus [10] = test: Antiinflammatory activity in streptozotocin-induced diabetic Wistar rat model assessed as reduction in nitric oxide level in serum at 10 mg/L, po administered with superbock stout beer for 5 weeks prior to wounding measured on day 7 post-wounding by Griess method relative to control; format: functional, organism-based
Rattus norvegicus [11] = test: Antiinflammatory activity in streptozotocin-induced diabetic Wistar rat model assessed as reduction in N-acetylglucosaminidase level in serum at 10 mg/L, po administered with superbock stout beer for 5 weeks prior to wounding measured on day 7 post-wounding relative to control; format: functional, organism-based
Rattus norvegicus [12] = test: Antiinflammatory activity in streptozotocin-induced diabetic Wistar rat model assessed as reduction in IL1beta level in serum at 10 mg/L, po administered with superbock stout beer for 5 weeks prior to wounding measured on day 7 post-wounding by ELISA (reference value: 20.94 +/- 2.17 pg/mL); format: functional
Rattus norvegicus [13] = test: Antiangiogenic activity in streptozotocin-induced diabetic Wistar rat model assessed as reduction in VEGF-A level in plasma at 10 mg/L, po administered with superbock stout beer for 5 weeks prior to wounding measured on day 7 post-wounding by ELISA; format: functional, organism-based
Procedure, shortened: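 STZ-diabetic male Wistar rats (50 mg/kg i.p.; glucose >250 mg/dL) drinking the beverage ad libitum for five weeks, with skin injury. Plasma VEGF-A measured by rat VEGF Quantikine ELISA per kit instructions; means ± SEM, n = 4–6; ANOVA with Bonferroni.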

COc1cc(O)c(CC=C(C)C)c(O)c1C(=O)/C=C/c1ccc(O)cc1 [XANTHOHUMOL]
Activity (Rattus norvegicus [1]): Active | Activity (Rattus norvegicus [2]): 4.67% | Activity (Rattus norvegicus [3]): Active | Activity (Rattus norvegicus [4]): Active | Activity (Rattus norvegicus [5]): 1.99% | Activity (Rattus norvegicus [6]): 1.38% | Activity (Rattus norvegicus [7]): Active | Activity (Rattus norvegicus [8]): Active | Activity (Rattus norvegicus [9]): Active | Activity (Rattus norvegicus [10]): Active | Activity (Rattus norvegicus [11]): Active | Activity (Rattus norvegicus [12]): 13.36 pg/mL | Activity (Rattus norvegicus [13]): Active
